Test results reported in ChEMBL document CHEMBL5260841, “Discovery of N-(4-(6-Acetamidopyrimidin-4-yloxy)phenyl)-2-(2-(trifluoromethyl)phenyl)acetamide (CHMFL-FLT3-335) as a Potent FMS-like Tyrosine Kinase 3 Internal Tandem Duplication (FLT3-ITD) Mutant Selective Inhibitor for Acute Myeloid Leukemia” (J Med Chem, 2019).

How the values were obtained:
[1] = AUC (0 to t) in Sprague-Dawley rat at 1 mg/kg, iv; assay type: ADME, organism-based; design: dose 1 mg/kg, route iv; details: in vivo
Procedure, shortened: (§1)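 Sprague-Dawley rats dosed IV at 1 mg/kg or by oral gavage at 10 mg/kg. Parameters from plasma exposure: AUC(0-t), AUC(0-∞), MRT, T1/2, Tmax, Vz, CLz, Cmax. Values are mean ± SD from three animals.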

[2] = Half life in Sprague-Dawley rat at 1 mg/kg, iv; assay type: ADME, organism-based; details: in vivo
Procedure, shortened: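 Sprague-Dawley rats were dosed either intravenously at 1 mg/kg or by oral gavage at 10 mg/kg. Plasma PK parameters were AUC(0-t), AUC(0-∞), MRT(0-t), T1/2, Tmax, Vz, CLz, Cmax and F%. Values are the mean ± SD of three independent animals.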

[3] = Apparent volume of distribution in Sprague-Dawley rat at 1 mg/kg, iv; assay type: ADME, organism-based; details: in vivo, read-out: Vz; procedure, shortened: as §1
BaF3 [4] = test: Antiproliferative activity against mouse BaF3 cells transfected with FLT3 ITD mutant harboring AML patient derived LKWEFPRENLEFEVTGSSDNEYFYVDFREYEYD sequence assessed as cell growth inhibition incubated for 72 hrs by CCK-8 assay; assay type: functional
Procedure, shortened: (§2)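 Kinase-transformed isogenic BaF3 lines grown in RPMI 1640 with 10% FBS, 2% L-glutamine and pen/strep at 37 °C, 5% CO2. Seeded at 1500-3000 cells/well and treated with a compound concentration series for 72 h. Viability read by CCK8 absorbance at 450 nm.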

BaF3 [5] = test: Antiproliferative activity against mouse BaF3 cells transfected with TEL fused FLT3 D835V mutant assessed as cell growth inhibition incubated for 72 hrs by CCK-8 assay; assay type: functional; procedure, shortened: as §2
BaF3 [6] = test: Antiproliferative activity against mouse BaF3 cells transfected with FLT3 ITD D835del mutant assessed as cell growth inhibition incubated for 72 hrs by CCK-8 assay; assay type: functional; procedure, shortened: as §2
[7] = target: Platelet-derived growth factor receptor alpha (Homo sapiens, UniProt P16234); test: Inhibition of PDGFRalpha (unknown origin) assessed as residual activity at 1 uM preincubated for 60 mins followed by ATP addition and measured after 1 hr by ADP-Glo assay relative to control; details: time 2.0 hrs
Chain of Platelet-derived growth factor receptor alpha (P16234 whole entry): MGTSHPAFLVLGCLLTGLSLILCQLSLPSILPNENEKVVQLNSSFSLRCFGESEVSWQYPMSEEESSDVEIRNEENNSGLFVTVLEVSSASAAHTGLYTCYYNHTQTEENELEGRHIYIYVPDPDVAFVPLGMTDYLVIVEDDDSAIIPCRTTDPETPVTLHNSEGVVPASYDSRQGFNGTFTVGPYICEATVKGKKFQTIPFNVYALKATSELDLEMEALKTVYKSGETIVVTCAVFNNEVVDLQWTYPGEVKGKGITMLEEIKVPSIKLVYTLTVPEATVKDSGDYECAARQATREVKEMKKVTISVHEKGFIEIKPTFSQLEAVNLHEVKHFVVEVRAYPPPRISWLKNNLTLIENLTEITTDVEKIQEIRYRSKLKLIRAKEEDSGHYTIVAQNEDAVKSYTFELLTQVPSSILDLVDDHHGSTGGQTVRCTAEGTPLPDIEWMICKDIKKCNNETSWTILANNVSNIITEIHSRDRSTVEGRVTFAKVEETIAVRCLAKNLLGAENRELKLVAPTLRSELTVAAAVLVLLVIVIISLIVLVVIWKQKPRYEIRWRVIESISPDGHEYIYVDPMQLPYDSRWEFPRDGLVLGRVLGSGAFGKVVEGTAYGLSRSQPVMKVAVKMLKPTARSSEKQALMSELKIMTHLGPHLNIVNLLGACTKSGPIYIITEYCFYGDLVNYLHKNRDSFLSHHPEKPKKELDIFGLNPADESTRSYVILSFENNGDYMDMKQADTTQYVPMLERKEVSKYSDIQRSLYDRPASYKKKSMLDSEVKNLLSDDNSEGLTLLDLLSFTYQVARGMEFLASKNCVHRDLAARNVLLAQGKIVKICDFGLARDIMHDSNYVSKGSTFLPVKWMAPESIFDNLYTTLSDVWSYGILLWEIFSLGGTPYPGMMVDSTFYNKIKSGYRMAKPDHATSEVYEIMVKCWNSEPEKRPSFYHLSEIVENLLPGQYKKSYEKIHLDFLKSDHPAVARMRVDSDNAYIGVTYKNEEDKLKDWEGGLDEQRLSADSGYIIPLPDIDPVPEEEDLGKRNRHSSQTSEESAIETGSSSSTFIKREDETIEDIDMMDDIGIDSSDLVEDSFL

[8] = target: Mitogen-activated protein kinase kinase kinase kinase 1 (Homo sapiens, UniProt Q92918); test: Inhibition of HPK1 (unknown origin) assessed as residual activity at 1 uM preincubated for 60 mins followed by ATP addition and measured after 1 hr by ADP-Glo assay relative to control; details: time 2.0 hrs
Chain of Mitogen-activated protein kinase kinase kinase kinase 1 (Q92918 whole entry, looked up): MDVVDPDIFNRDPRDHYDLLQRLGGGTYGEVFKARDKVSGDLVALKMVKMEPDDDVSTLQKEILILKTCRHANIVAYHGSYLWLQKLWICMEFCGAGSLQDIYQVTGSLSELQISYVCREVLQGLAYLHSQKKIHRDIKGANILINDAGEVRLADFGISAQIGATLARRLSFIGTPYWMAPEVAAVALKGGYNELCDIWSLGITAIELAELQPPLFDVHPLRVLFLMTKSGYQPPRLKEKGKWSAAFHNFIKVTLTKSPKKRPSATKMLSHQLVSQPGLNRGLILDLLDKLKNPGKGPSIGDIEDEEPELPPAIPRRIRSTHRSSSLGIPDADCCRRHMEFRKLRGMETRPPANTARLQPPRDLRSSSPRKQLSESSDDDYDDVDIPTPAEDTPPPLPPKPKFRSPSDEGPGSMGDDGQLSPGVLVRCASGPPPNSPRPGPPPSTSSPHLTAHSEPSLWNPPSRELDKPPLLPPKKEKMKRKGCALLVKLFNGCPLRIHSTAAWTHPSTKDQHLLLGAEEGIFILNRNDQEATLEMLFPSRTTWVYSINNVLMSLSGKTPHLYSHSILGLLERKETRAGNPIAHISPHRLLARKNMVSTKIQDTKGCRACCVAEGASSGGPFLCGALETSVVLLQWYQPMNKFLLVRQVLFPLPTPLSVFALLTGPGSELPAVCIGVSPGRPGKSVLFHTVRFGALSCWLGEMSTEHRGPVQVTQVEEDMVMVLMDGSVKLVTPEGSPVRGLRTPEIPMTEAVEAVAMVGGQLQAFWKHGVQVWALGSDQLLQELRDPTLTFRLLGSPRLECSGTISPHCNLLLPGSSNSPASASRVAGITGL

OCI-AML2 = test: Antiproliferative activity against human OCI-AML2 cells transfected with wild type FLT3 assessed as cell growth inhibition incubated for 72 hrs by CCK-8 assay; assay type: functional
Procedure, shortened: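 Cells kept at 37 °C, 5% CO2. MV4-11 grown in IMDM with 10% FBS. MOLM13, MOLM14, U937 and HL-60 grown in RPMI 1640 with 10% FBS. OCI-AML-2 grown in α-MEM with 20% FBS. Seeded at 1500-3000 cells/well and exposed to a concentration series for 72 h. Viability read by CCK8 absorbance at 450 nm.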

[9] = target: T1, Signal transducer and activator of transcription 5A (Homo sapiens) (UniProt P42229); test: Inhibition of STAT5 phosphorylation at Tyr694 residue in human MOLM-13 cells harboring FLT3-ITD mutant incubated for 4 hrs by Western blot analysis; assay type: cell-based; details: dose 0.01-3 µM
T1 sequence (whole entry): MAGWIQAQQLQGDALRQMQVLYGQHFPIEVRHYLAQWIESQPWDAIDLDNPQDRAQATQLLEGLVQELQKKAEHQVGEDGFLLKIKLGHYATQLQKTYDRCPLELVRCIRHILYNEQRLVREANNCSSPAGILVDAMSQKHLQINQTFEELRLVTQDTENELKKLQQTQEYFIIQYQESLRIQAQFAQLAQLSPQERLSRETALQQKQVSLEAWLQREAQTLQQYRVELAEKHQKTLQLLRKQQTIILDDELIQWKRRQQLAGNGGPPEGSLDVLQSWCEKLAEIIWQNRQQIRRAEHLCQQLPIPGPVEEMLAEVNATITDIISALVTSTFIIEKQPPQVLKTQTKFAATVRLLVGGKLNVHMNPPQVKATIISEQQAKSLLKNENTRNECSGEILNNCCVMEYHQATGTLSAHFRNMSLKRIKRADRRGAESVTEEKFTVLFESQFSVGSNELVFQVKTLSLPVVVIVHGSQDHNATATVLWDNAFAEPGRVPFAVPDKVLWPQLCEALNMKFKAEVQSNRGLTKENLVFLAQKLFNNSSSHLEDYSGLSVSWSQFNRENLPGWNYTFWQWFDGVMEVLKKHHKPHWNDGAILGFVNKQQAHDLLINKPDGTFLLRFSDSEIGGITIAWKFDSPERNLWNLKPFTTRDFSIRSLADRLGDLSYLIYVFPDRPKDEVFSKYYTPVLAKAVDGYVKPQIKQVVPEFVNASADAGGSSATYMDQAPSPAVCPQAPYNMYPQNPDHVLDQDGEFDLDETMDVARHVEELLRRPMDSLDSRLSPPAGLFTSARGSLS
Procedure, shortened: (§3)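 Cells were exposed to the compound at a series of concentrations for 4 h, and whole-cell lysates were analysed by Western blot. MV4-11 cells were grown in IMDM with 10% FBS. MOLM13 and MOLM14 cells were grown in RPMI 1640 with 10% FBS. All cultures were kept at 37 °C with 5% CO2.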

MV4-11 [10] = test: Inhibition of AKT phosphorylation at Ser473 residue in human MV4-11 cells harboring FLT3-ITD mutant incubated for 4 hrs by Western blot analysis; assay type: cell-based; details: dose 0.01-3 µM; procedure, shortened: as §3
MOLM-14 = test: Inhibition of AKT phosphorylation at Thr308 residue in human MOLM-14 cells harboring FLT3-ITD mutant incubated for 4 hrs by Western blot analysis; assay type: cell-based; details: dose 0.01-3 µM; procedure, shortened: as §3
MV4-11 [11] = test: Inhibition of AKT phosphorylation at Thr308 residue in human MV4-11 cells harboring FLT3-ITD mutant incubated for 4 hrs by Western blot analysis; assay type: cell-based; details: dose 0.01-3 µM; procedure, shortened: as §3
MOLM-13 [12] = test: Inhibition of ERK phosphorylation at Thr202/Tyr204 residues in human MOLM-13 cells harboring FLT3-ITD mutant incubated for 4 hrs by Western blot analysis; assay type: cell-based; details: dose 0.01-3 µM; procedure, shortened: as §3
MV4-11 [13] = test: Inhibition of ERK phosphorylation at Thr202/Tyr204 residues in human MV4-11 cells harboring FLT3-ITD mutant incubated for 4 hrs by Western blot analysis; assay type: cell-based; details: dose 0.01-3 µM; procedure, shortened: as §3
MOLM-13 [14] = test: Downregulation of c-Myc protein expression in human MOLM-13 cells harboring FLT3-ITD mutant incubated for 4 hrs by Western blot analysis; assay type: functional, cell-based; details: dose 0.01-3 µM
Procedure, shortened: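 MOLM13 and MOLM14 cells exposed to the indicated concentrations for 4 h. Whole-cell lysates analysed by Western blot for c-Myc, alongside FLT3 Tyr589/591, STAT5, AKT and ERK phosphorylation.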

AUC(0-t) [1]: 1560 ng·h/mL
half-life [2]: 1.3 h
Vd [3]: 1.2 L/kg
GI50 (BaF3 [4]): 0.082 µM
GI50 (BaF3 [5]): > 10 µM
GI50 (BaF3 [6]): > 10 µM
Activity [7]: 3.3%
Activity [8]: 0.6%
GI50 (OCI-AML2): > 10 µM
inhibition [9]: Dose-Dependent Effect
Compound: CC(=O)Nc1cc(Oc2ccc(NC(=O)Cc3ccccc3C(F)(F)F)cc2)ncn1
inhibition (MV4-11 [10]): Dose-Dependent Effect
inhibition (MOLM-14): Dose-Dependent Effect
inhibition (MV4-11 [11]): Dose-Dependent Effect
inhibition (MOLM-13 [12]): Dose-Dependent Effect
inhibition (MV4-11 [13]): Dose-Dependent Effect
Activity (MOLM-13 [14]): Dose-Dependent Effect
